Laboratory results: ChEMBL document CHEMBL4699541, “Fragment based drug design and diversity-oriented synthesis of carboxylic acid isosteres” (Bioorg Med Chem, 2020)

Tests used:
Type in all cases: physicochemical
[1] = Dissociation constant, pKa of compound measured under acidic conditions by Sirius T3 apparatus based potentiometric titration analysis
[2] = Dissociation constant, pKa of compound in water by Sirius T3 apparatus based potentiometric titration analysis
[3] = Distribution coefficient, logD of compound at pH 8 by Sirius T3 apparatus based potentiometric titration analysis; details: octanol/water
[4] = Dissociation constant, pKa of compound in DMSO by Sirius T3 apparatus based potentiometric titration analysis
[5] = Distribution coefficient, logD of compound at pH 3 by Sirius T3 apparatus based potentiometric titration analysis; details: octanol/water
[6] = Octanol/water partition coefficient, logP of compound by Sirius T3 apparatus based potentiometric titration analysis
Procedure, shortened: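 Measured by potentiometric (pH-metric) titration in an immiscible octanol–water biphasic system on a Sirius T3. Run at 25 °C at constant ionic strength (0.15 M KCl), using the pKa values determined earlier on the same instrument. Samples came from 50 mM DMSO stocks.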

Row | SMILES | pKa [1] | pKa [2] | logD [3] | pKa [4] | logD [5] | logP [6]
1 | Cc1cccc(/C(N)=N/O)c1 | 4.97 | > 12 | – | – | – | –
2 | Cc1cccc(Cc2nsc(O)n2)c1 | – | – | 0.42 | 6.35 | 2.02 | 2.15
3 | Cc1cccc(C(=O)O)c1 | – | 3.99 | – | – | – | –
4 | Cc1cccc(C/C(N)=N/O)c1 | 5.27 | > 12 | – | – | – | –
5 | Cc1cccc(CC(N)=O)c1 | – | > 12 | – | – | – | –
6 | Cc1cccc(C(N)=O)c1 | – | > 12 | – | – | – | –
7 | Cc1cccc(Cc2noc(O)n2)c1 | – | 5.59 | -0.42 | – | 1.39 | 1.63
8 | Cc1cccc(Cc2nnn[nH]2)c1 | – | – | -0.96 | 4.73 | 1.07 | 1.51
9 | Cc1cccc(-c2noc(S)n2)c1 | – | – | -0.7 | 2.64 | 1.44 | 2.65
10 | Cc1cccc(C2=C(O)COC2=O)c1 | – | – | -0.87 | 2.95 | 1.26 | 2.32
11 | Cc1cccc(CC(=O)O)c1 | – | 4.13 | -0.7 | – | 1.35 | 1.98
12 | Cc1cccc(CC(=O)NS(C)(=O)=O)c1 | – | – | -1.58 | 4.63 | 0.44 | 0.97
13 | Cc1cccc(Cc2noc(S)n2)c1 | – | – | -0.7 | 3.19 | 1.42 | 2.39
14 | Cc1cccc(-c2nsc(O)n2)c1 | – | – | 0.34 | 5.99 | 2.04 | 2.22
15 | Cc1cccc(-c2noc(O)n2)c1 | – | 5.12 | -1.11 | – | 0.8 | 1.14
16 | Cc1cccc(-c2nnn[nH]2)c1 | – | – | -0.95 | 4.07 | 1.1 | 1.75
